Assay type in all cases: cell-based
Holding throughout (conditions): THP-1

Assay [1] deals with T1, Toll-like receptor 4/MD-2 (Homo sapiens) (UniProt O00206+Q9Y6Y9). Description: Agonist activity at TLR4/MD-2 receptor complex in human THP1 cells assessed as IL-1beta release at 0.1 uM after 24 hrs by ELISA in presence of lipid IVa in presence of 0.5 uM of lipid IVa. In outline: (§1)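 THP-1 cells plated at 0.5 × 10⁶ cells/well in RPMI with 25 ng/mL PMA for 48 h. Adherent cells washed with PBS, held in serum-free RPMI 3 h, then stimulated 24 h with agonist plus increasing lipid IVa (dissolved in DMSO). Supernatant TNF-α and IL-1β measured by ELISA, A450 corrected at 540 nm. Duplicates; mean of two separate experiments.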
In general terms: ELISA stands for enzyme-linked immunosorbent assay.

Assay [2] addresses T1, Toll-like receptor 4/MD-2 (Homo sapiens). Description: Agonist activity at TLR4/MD-2 receptor complex in human THP1 cells assessed as IL-1beta release at 0.001 uM after 24 hrs by ELISA in presence of lipid IVa in presence of 0.1 uM of lipid IVa. The gist of the method: as §1
Assay [3] has the same target. Description: Agonist activity at TLR4/MD-2 receptor complex in human THP1 cells assessed as TNF-alpha release at 0.1 uM after 24 hrs by ELISA in presence of 0.5 uM of lipid IVa. The gist of the method:
as §1

For assay [4] the target is unchanged. Description: Agonist activity at TLR4/MD-2 receptor complex in human THP1 cells assessed as IL-1beta release at 10^-4 uM after 24 hrs by ELISA. The gist of the method:
(§2)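 Mimics reconstituted in 20% DMSO/PBS with brief sonication, fresh aliquot per experiment, final DMSO ≤0.5%. THP-1 cells differentiated 48 h with 25 ng/mL PMA, washed, serum-starved 3 h. Stimulated 24 h across 10⁻⁴–10 µM. Supernatant TNF-α, IL-6 or IL-1β read by ELISA (450 nm, 540 nm correction). Duplicates; mean of two experiments.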

Assay [5] has the same target. Description: Agonist activity at TLR4/MD-2 receptor complex in human THP1 cells assessed as IL-1beta release at 10^-3 uM after 24 hrs by ELISA. In outline:
as §2

Assay [6] shares this target. Description: Agonist activity at TLR4/MD-2 receptor complex in human THP1 cells assessed as IL-1beta release at 0.1 uM after 24 hrs by ELISA in presence of lipid IVa in presence of 0.1 uM of lipid IVa. In outline: as §1
Assay [7] has the same target. Description: Agonist activity at TLR4/MD-2 receptor complex in human THP1 cells assessed as IL-6 release at 0.1 uM to 1 uM after 24 hrs by ELISA. In outline: as §2
The target is the same in assay [8]. Description: Agonist activity at TLR4/MD-2 receptor complex in human THP1 cells assessed as IL-1beta release at 10 uM after 24 hrs by ELISA. In outline: as §2
For assay [9] the target is unchanged. Description: Agonist activity at TLR4/MD-2 receptor complex in human THP1 cells assessed as TNF-alpha release at 10^-3 uM after 24 hrs by ELISA. In outline: as §2
For assay [10] the target is unchanged. Description: Agonist activity at TLR4/MD-2 receptor complex in human THP1 cells assessed as IL-1beta release at 0.1 uM to 1 uM after 24 hrs by ELISA. In outline: as §2
The target is the same in assay [11]. Description: Agonist activity at TLR4/MD-2 receptor complex in human THP1 cells assessed as TNF-alpha release at 0.1 uM to 1 uM after 24 hrs by ELISA. The gist of the method:
as §2

Assay [12] has the same target. Description: Agonist activity at TLR4/MD-2 receptor complex in human THP1 cells assessed as TNF-alpha release at 10 uM after 24 hrs by ELISA. The gist of the method: as §2
Assay [13] has the same target. Description: Agonist activity at TLR4/MD-2 receptor complex in human THP1 cells assessed as TNF-alpha release at 0.1 uM after 24 hrs by ELISA in presence of 0.1 uM of lipid IVa. In outline:
as §1

Assay [14] shares this target. Description: Agonist activity at TLR4/MD-2 receptor complex in human THP1 cells assessed as TNF-alpha release at 0.001 uM after 24 hrs by ELISA in presence of 0.1 uM of lipid IVa. In outline:
as §1

For assay [15] the target is unchanged. Description: Agonist activity at TLR4/MD-2 receptor complex in human THP1 cells assessed as IL-6 release at 10 uM after 24 hrs by ELISA. In outline: as §2

Activity calls are given as the source filed them. No cut-off for these calls is given here.

On to `CCCCCCCCCCCCCC(=O)O[C@H](CCCCCCCCCCC)CC(=O)N[C@H]1[C@H](OCCN(CC(=O)O)C(=O)C[C@@H](CCCCCCCCCCC)OC(=O)CCCCCCCCCCCCC)O[C@H](CO)[C@@H](OP(=O)(O)O)[C@@H]1OC(=O)C[C@@H](CCCCCCCCCCC)OC(=O)CCCCCCCCCCCCC`, for which the outcome in assay [1], in [2], in [4], in [5], in assay [6] and in [7] was Active. The result in [8], in assay [9], in assay [10], in assay [11], in assay [12] and in assay [13] was Active. In addition, the outcome in assay [14] and in assay [15] was Active. The outcome in assay [3] was inactive.
Take `CCCCCCCCCCCCCC(=O)O[C@H](CCCCCCCCCCC)CC(=O)N[C@H]1[C@H](OCCN(CCO)C(=O)C[C@@H](CCCCCCCCCCC)OC(=O)CCCCCCCCCCCCC)O[C@H](CO)[C@@H](OP(=O)(O)O)[C@@H]1OC(=O)C[C@@H](CCCCCCCCCCC)OC(=O)CCCCCCCCCCCCC`: the result in assay [5], in assay [7], in assay [8], in assay [9], in assay [10] and in assay [11] was Active. The result in assay [12] and in [15] was Active.
As for `CCCCCCCCCCCCCC(=O)O[C@H](CCCCCCCCCCC)CC(=O)N[C@H]1[C@H](OCCN(CCOP(=O)(O)O)C(=O)C[C@@H](CCCCCCCCCCC)OC(=O)CCCCCCCCCCCCC)O[C@H](CO)[C@@H](OP(=O)(O)O)[C@@H]1OC(=O)C[C@@H](CCCCCCCCCCC)OC(=O)CCCCCCCCCCCCC`, the outcome in assay [5], in [7], in [8], in assay [9], in assay [10] and in [11] was Active. The outcome in [12] and in [15] was Active.

(Values after ChEMBL document CHEMBL2375239, “Improving the immunostimulatory potency of diethanolamine-containing lipid A mimics” (Bioorg Med Chem, 2013).)
